For 18 compounds, logD and AUC(0-t) results are on record in ChEMBL document CHEMBL2062481 (J Med Chem, 2012).

A short description of series [1]: 1-octanol-phosphate buffer distribution coefficient, log D of the compound at 1 uM after 2 hrs by shake flask method at pH 7.4. In kind it is physicochemical. In outline: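 Phosphate buffer (0.1 M, pH 7.4) and 1-octanol were mutually pre-saturated. Analyte at 1 μM in buffer was overlaid with octanol at two volume ratios chosen by lipophilicity class, three wells per ratio. Plates were shaken 2 h at 25 °C and centrifuged, and the aqueous phase was quantified by LC-MS. Results were accepted if the two ratio means agreed within 0.1 unit.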

Series [2] is described as follows: AUC (0 to 24 hrs) in C3H/HeN mouse urine at 0.05 mg/kg, iv administered as single dose. In kind it is ADME, organism-based. Set-up: time < 24 hr, dose 0.05 mg/kg, route intravenous. In outline:
(§1)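 Female C3H/HeN mice (19–25 g) received a single tail-vein iv dose in 100 μL PBS. Blood and urine (10 μL) were sampled at 6 and 30 min and at 1, 2, 4, 6 and 8 h. Samples were methanol-precipitated, centrifuged and quantified by LC-MS. n = 4.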

The nature of series [3]: AUC (0 to 24 hrs) in C3H/HeN mouse plasma at 0.05 mg/kg, iv administered as single dose. Also noted: time < 24 hr, dose 0.05 mg/kg, route intravenous. It is filed as ADME, organism-based. The method in brief: as §1
The nature of series [4]: AUC (0 to 24 hrs) in C3H/HeN mouse plasma at 1 mg/kg, iv administered as single dose. It is filed as ADME, organism-based. Also noted: time < 24 hr, dose 1 mg/kg, route intravenous. In outline: as §1
Series [5] can be described thus: AUC (0 to 24 hrs) in C3H/HeN mouse urine at 1 mg/kg, iv administered as single dose. In kind it is ADME, organism-based. Also noted: time < 24 hr, dose 1 mg/kg, route intravenous. The method in brief:
as §1

The nature of series [6]: AUC (0 to 24 hrs) in C3H/HeN mouse plasma at 25 mg/kg, iv administered as single dose. It is filed as ADME, organism-based. Also noted: time < 24 hr, dose 25 mg/kg, route intravenous. The method in brief:
as §1

The nature of series [7]: AUC (0 to 24 hrs) in C3H/HeN mouse urine at 25 mg/kg, iv administered as single dose. In kind it is ADME, organism-based. Set-up: time < 24 hr, dose 25 mg/kg, route intravenous. In outline:
as §1

Series [8] in a line: AUC (0 to 24 hrs) in C3H/HeN mouse plasma at 5 mg/kg, iv administered as single dose. In kind it is ADME, organism-based. Set-up: time < 24 hr, dose 5 mg/kg, route intravenous. In outline:
as §1

The term logD denotes the decadic logarithm of the distribution of all forms, ionised or not, between an organic phase and buffer at a given pH. Read a high logD as a more lipophilic compound. Compound `OC[C@H]1O[C@H](Oc2ccc(N3CCc4ccccc43)cc2Cl)[C@@H](O)[C@@H](O)[C@@H]1O` gave a pH-dependent lipophilicity (logD) at 2 h, 1 µM in series [1] of 2.8.
In the case of `OC[C@H]1O[C@H](Oc2ccc(-c3cnc4[nH]ccc4c3)cc2Cl)[C@@H](O)[C@@H](O)[C@@H]1O`, the logD at 2 h, 1 µM in series [1] was 3.2.
On the same count and under the same terms, under `OC[C@H]1O[C@H](Oc2ccc(-n3ccc4c(OCc5ccccc5)cccc43)cc2Cl)[C@@H](O)[C@@H](O)[C@@H]1O` stands 2.7.
One may read the AUC(0-t) as exposure summed from dosing to a finite time, without extrapolation to infinity. High values mean more exposure, low ones less exposure. As for `O=[N+]([O-])c1ccc2c(c1)CCN2c1ccc(O[C@H]2O[C@H](CO)[C@@H](O)[C@H](O)[C@@H]2O)c(Cl)c1`, the AUC(0-t) at 24 h in series [2] was 33400 ng·h/mL; in series [3] it was 3500 ng·h/mL. Moreover, the log distribution coefficient (logD) at 2 h, 1 µM in series [1] came to 1.9.
The compound `COC(=O)c1ccc2c(ccn2-c2ccc(O[C@H]3O[C@H](CO)[C@@H](O)[C@H](O)[C@@H]3O)c(Cl)c2)c1` yielded a logD at 2 h, 1 µM in series [1] of 2.8.
Take `OC[C@H]1O[C@H](Oc2ccc(N3CCc4ccccc43)cc2)[C@@H](O)[C@@H](O)[C@@H]1O`: the logD at 2 h, 1 µM in series [1] stood at 2.3.
Take `O=[N+]([O-])c1ccc2c(c1)CCN2c1ccc(O[C@H]2O[C@H](CO)[C@@H](O)[C@H](O)[C@@H]2O)cc1`: the results for the AUC(0-t) at 24 h in series [4] and in series [5] were 2200 ng·h/mL and 586000 ng·h/mL, respectively. In series [1], this compound displayed a pH-dependent lipophilicity (logD) at 2 h, 1 µM of 1.9.
The compound `O=[N+]([O-])c1ccc2c(ccn2-c2ccc(O[C@H]3O[C@H](CO)[C@@H](O)[C@H](O)[C@@H]3O)c(F)c2)c1` returned a logD at 2 h, 1 µM in series [1] of 1.9.
`OC[C@H]1O[C@H](Oc2ccc(-n3ccc4cc(Cl)cnc43)cc2Cl)[C@@H](O)[C@@H](O)[C@@H]1O`: in series [1], the log distribution coefficient (logD) at 2 h, 1 µM amounted to 3.4.
Turning to `O=C(O)c1ccc2c(ccn2-c2ccc(O[C@H]3O[C@H](CO)[C@@H](O)[C@H](O)[C@@H]3O)c(Cl)c2)c1`, the pH-dependent lipophilicity (logD) at 2 h, 1 µM in series [1] was 1.1.
`OC[C@H]1O[C@H](Oc2ccc(-n3ccc4ccccc43)cc2F)[C@@H](O)[C@@H](O)[C@@H]1O` displayed a log distribution coefficient (logD) at 2 h, 1 µM in series [1] of 2.4.
Turning to `OC[C@H]1O[C@H](Oc2ccc(-n3ccc4ccccc43)cc2Cl)[C@@H](O)[C@@H](O)[C@@H]1O`, the AUC(0-t) at 24 h in series [6] was 8200 ng·h/mL; in series [7], 19300 ng·h/mL. In addition, the log distribution coefficient (logD) at 2 h, 1 µM in series [1] came out at 1.8.
In series [1], `O=C(O)c1ccc(-c2ccc(O[C@H]3O[C@H](CO)[C@@H](O)[C@H](O)[C@@H]3O)c(Cl)c2)cc1` showed a log distribution coefficient (logD) at 2 h, 1 µM of -0.8.
Still for that read-out and setting: for `COc1ccc2c(ccn2-c2ccc(O[C@H]3O[C@H](CO)[C@@H](O)[C@H](O)[C@@H]3O)c(Cl)c2)c1` the value was 3.
On to `CS(=O)(=O)Nc1ccc2c(ccn2-c2ccc(O[C@H]3O[C@H](CO)[C@@H](O)[C@H](O)[C@@H]3O)c(Cl)c2)c1`, for which the logD at 2 h, 1 µM in series [1] was determined as 1.8.
The same measure, in the same setting: for `Cn1cnc2cc(-c3ccc(O[C@H]4O[C@H](CO)[C@@H](O)[C@H](O)[C@@H]4O)c(Cl)c3)cnc21` the value was 1.3.
Still for that read-out and setting: for `N#Cc1cnc2c(ccn2-c2ccc(O[C@H]3O[C@H](CO)[C@@H](O)[C@H](O)[C@@H]3O)c(Cl)c2)c1` the value was 1.6.
`O=[N+]([O-])c1ccc2c(ccn2-c2ccc(O[C@H]3O[C@H](CO)[C@@H](O)[C@H](O)[C@@H]3O)c(Cl)c2)c1` displayed an exposure AUC(0-t) at 24 h in series [8] of 2300 ng·h/mL. Also, the logD at 2 h, 1 µM in series [1] is 1.8.
